# Reference: ChEMBL document CHEMBL1157623, “Benzyl 1,2,3,5,11,11a-hexahydro-3,3-dimethyl-1-oxo-6H-imidazo[3',4':1,2]pyridin[3,4-b]indole-2-substituted acetates: One-pot-preparation, anti-tumor activity, docking toward DNA and 3D QSAR analysis” (Bioorg Med Chem, 2010)
# pIC50: −log10 of the molar value.
# Key:
# [1] = system: A549; assay: Antiproliferative activity against human A549 cells after 3 days by sulforhodamine B assay; assay type: functional, cell-based; conditions: A549, 72 h
# Outline: (§1)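 Freshly trypsinized cells seeded at 5000 per well; compounds added from DMSO-diluted stock at 60, 6, 0.6, 0.06 and 0.006 µM. After 3 days, attached cells were fixed with cold 10% trichloroacetic acid, stained with 0.4% sulforhodamine B, the bound dye solubilized, and absorbance read at 562 nm. IC50 is the concentration reducing cell growth by 50%, averaged from at least three independent determinations.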
# [2] = Lipophilicity, log K at 10 uM after 40 mins by HPLC analysis; assay type: physicochemical
# Outline: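 Sample at 10^-5 M analysed by reversed-phase C18 HPLC, eluted with CH3OH/H2O 0.7/0.3 at 1 mL/min for 40 min, UV detection at 254.8 nm. Retention time tR recorded; acetone peak taken as t0 (1.591 min). Log K = Log[(tR − t0)/t0].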
# [3] = system: PC-3; assay: Antiproliferative activity against human PC3 cells after 3 days by sulforhodamine B assay; assay type: functional, cell-based; conditions: PC-3, 72 h; outline: as §1
# [4] = system: KB; assay: Antiproliferative activity against human KB cells after 3 days by sulforhodamine B assay; assay type: functional, cell-based; conditions: 72 h; outline: as §1
# [5] = system: MCF7; assay: Antiproliferative activity against human MCF7 cells after 3 days by sulforhodamine B assay; assay type: functional, cell-based; conditions: MCF7, 72 h; outline: as §1
# [6] = Antiproliferative activity against human KBVIN cells after 3 days by sulforhodamine B assay; assay type: functional, cell-based; conditions: 72 h; outline: as §1
# [7] = system: CCRF S-180; assay: Antitumor activity against mouse S180 cells xenografted in ICR mouse assessed as tumor weight at 1 mg/kg, ip administered 24 hrs after tumor implantation daily for 7 consecutive days measured after 24 hrs of last dose (Rvb=1.602 +/- 0.391 g); assay type: functional; conditions: route intraperitoneal
# [8] = system: Mus musculus; assay: Toxicity in ICR mouse xenografted with mouse S180 cells assessed as brain weight at 1 mg/kg, ip administered 24 hrs after tumor implantation daily for 7 consecutive days measured after 24 hrs of last dose (Rvb=0.31 +/- 0.01 g); assay type: organism-based, CCRF S-180; set-up: dose 1 mg/kg, route intraperitoneal; conditions: in vivo
# [9] = system: Mus musculus; assay: Toxicity in ICR mouse xenografted with mouse S180 cells assessed as spleen weight at 1 mg/kg, ip administered 24 hrs after tumor implantation daily for 7 consecutive days measured after 24 hrs of last dose (Rvb=0.22 +/- 0.04 g); assay type: organism-based, CCRF S-180; set-up: dose 1 mg/kg, route intraperitoneal; conditions: in vivo
# [10] = system: Mus musculus; assay: Toxicity in ICR mouse assessed as change in liver weight at 10 to 500 mg/kg, ip measured on day 7 post dose by necroscopy; assay type: organism-based; set-up: dose 10-500 mg/kg, route intraperitoneal; conditions: in vivo
# [11] = system: Mus musculus; assay: Toxicity in ICR mouse xenografted with mouse S180 cells assessed as femur weight at 1 mg/kg, ip administered 24 hrs after tumor implantation daily for 7 consecutive days measured after 24 hrs of last dose (Rvb=0.056 +/- 0.006 g); assay type: organism-based, CCRF S-180; set-up: dose 1 mg/kg, route intraperitoneal; conditions: in vivo
# [12] = system: Mus musculus; assay: Toxicity in ICR mouse xenografted with mouse S180 cells assessed as body weight at 1 mg/kg, ip administered 24 hrs after tumor implantation daily for 7 consecutive days measured after 24 hrs of last dose (Rvb=33.3 +/- 2.32 g); assay type: organism-based, CCRF S-180; set-up: dose 1 mg/kg, route intraperitoneal; conditions: in vivo
# [13] = system: Mus musculus; assay: Neurotoxicity in ICR mouse assessed as occurrence of neurotoxic behavior at 10 to 500 mg/kg, ip measured up to 7 days post dose; assay type: toxicity, organism-based; set-up: dose 10-500 mg/kg, route intraperitoneal; conditions: in vivo, 168 h
# Outline: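 Healthy ICR mice, 10–12 weeks old, 12 per group (six male, six female), fasted overnight with water available. Single ip injection of 10, 100 or 500 mg/kg in 0.2 mL 0.9% saline. Monitored continuously up to 7 days for abnormal behavior (tremor, twitch, jumping, tetanus, supination) or death. Sacrificed on day 7; heart, liver and kidneys checked macroscopically.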
# [14] = system: Mus musculus; assay: Toxicity in ICR mouse xenografted with mouse S180 cells assessed as liver weight at 1 mg/kg, ip administered 24 hrs after tumor implantation daily for 7 consecutive days measured after 24 hrs of last dose (Rvb=2.36 +/- 0.20 g); assay type: organism-based, CCRF S-180; set-up: dose 1 mg/kg, route intraperitoneal; conditions: in vivo
# [15] = system: Mus musculus; assay: Toxicity in ICR mouse xenografted with mouse S180 cells assessed as kidney weight at 1 mg/kg, ip administered 24 hrs after tumor implantation daily for 7 consecutive days measured after 24 hrs of last dose (Rvb=0.23 +/- 0.02 g); assay type: organism-based, CCRF S-180; set-up: dose 1 mg/kg, route intraperitoneal; conditions: in vivo
# [16] = system: Mus musculus; assay: Toxicity in ICR mouse assessed as change in heart weight at 10 to 500 mg/kg, ip measured on day 7 post dose by necroscopy; assay type: organism-based; set-up: dose 10-500 mg/kg, route intraperitoneal; conditions: in vivo
# [17] = system: Mus musculus; assay: Toxicity in ICR mouse xenografted with mouse S180 cells assessed as heart weight at 1 mg/kg, ip administered 24 hrs after tumor implantation daily for 7 consecutive days measured after 24 hrs of last dose (Rvb=0.17 +/- 0.01 g); assay type: organism-based, CCRF S-180; set-up: dose 1 mg/kg, route intraperitoneal; conditions: in vivo
# [18] = system: Mus musculus; assay: Toxicity in ICR mouse assessed as mortality up to 500 mg/kg, ip measured after 7 days post dose; assay type: organism-based; set-up: dose 500 mg/kg, route intraperitoneal; conditions: in vivo, 168 h
# Outline: (§2)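 ICR mice, 10–12 weeks old, of both sexes (six males and six females, 12 per group), housed at 21 °C and fasted overnight with water available. They received a single ip injection of 10, 100 or 500 mg/kg in 0.2 mL 0.9% saline. Mice were watched continuously for 7 days for neurotoxic behaviour or death, then killed on day 7 and checked macroscopically (heart, liver, kidneys). LD50 was estimated graphically.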
# [19] = system: Mus musculus; assay: Toxicity in ICR mouse assessed as change in kidney weight at 10 to 500 mg/kg, ip measured on day 7 post dose by necroscopy; assay type: organism-based; set-up: dose 10-500 mg/kg, route intraperitoneal; conditions: in vivo
# [20] = Toxicity in ip dosed ICR mouse measured after 7 days post dose; assay type: organism-based; conditions: in vivo; outline: as §2
SMILES,pIC50 [1],log K [2],pIC50 [3],pIC50 [4],pIC50 [5],pIC50 [6],Activity [7] [g],Activity [8] [g],Activity [9] [g],Activity [10],Activity [11] [g],Activity [12] [g],Activity [13],Activity [14] [g],Activity [15] [g],Activity [16],Activity [17] [g],Activity [18],Activity [19],LD50 at 168 h [20] [mg/kg]
CC(C)[C@@H](C(=O)OCc1ccccc1)N1C(=O)[C@@H]2Cc3c([nH]c4ccccc34)CN2C1(C)C,4.35,0.73,5.07,4.28,4.47,4.28,2.003,–,–,–,–,–,–,–,–,–,–,–,–,–
CC1(C)N2Cc3[nH]c4ccccc4c3C[C@H]2C(=O)N1[C@@H](Cc1ccccc1)C(=O)OCc1ccccc1,4.45,1.05,4.39,4.33,4.37,4.39,1.6,–,–,–,–,–,–,–,–,–,–,–,–,–
CC1(C)N(CC(=O)OCc2ccccc2)C(=O)[C@@H]2Cc3c([nH]c4ccccc34)CN21,5.10,0.32,5.00,4.65,4.98,4.91,0.916,0.3,0.24,Non-toxic,0.055,33.75,Non-toxic,2.25,0.22,Non-toxic,0.16,Non-toxic,Non-toxic,> 500
CC1(C)N2Cc3[nH]c4ccccc4c3C[C@H]2C(=O)N1[C@@H](COCc1ccccc1)C(=O)OCc1ccccc1,4.63,1.02,4.86,4.42,4.70,4.37,1.793,–,–,–,–,–,–,–,–,–,–,–,–,–
CC(C)C[C@@H](C(=O)OCc1ccccc1)N1C(=O)[C@@H]2Cc3c([nH]c4ccccc34)CN2C1(C)C,4.51,0.92,5.15,4.39,4.83,4.49,2.05,–,–,–,–,–,–,–,–,–,–,–,–,–
CC1(C)N2Cc3[nH]c4ccccc4c3C[C@H]2C(=O)N1[C@@H](Cc1ccc(O)cc1)C(=O)OCc1ccccc1,6.92,0.49,6.16,4.74,5.35,5.08,1.046,0.32,0.23,Non-toxic,0.056,35.85,Non-toxic,2.35,0.23,Non-toxic,0.16,Non-toxic,Non-toxic,> 500
CC1(C)N2Cc3[nH]c4ccccc4c3C[C@H]2C(=O)N1[C@@H](CC(N)=O)C(=O)OCc1ccccc1,4.40,0.16,4.77,4.36,4.70,4.30,1.604,–,–,–,–,–,–,–,–,–,–,–,–,–
CC1(C)N2Cc3[nH]c4ccccc4c3C[C@H]2C(=O)N1[C@@H](CCCCNC(=O)OCc1ccccc1)C(=O)OCc1ccccc1,5.08,0.87,5.37,4.48,5.34,4.51,1.613,–,–,–,–,–,–,–,–,–,–,–,–,–
COc1cccc2c1C(=O)c1c(O)c3c(c(O)c1C2=O)C[C@@](O)(C(=O)CO)C[C@@H]3O[C@H]1C[C@H](N)[C@H](O)[C@H](C)O1 [DOXORUBICIN],–,–,–,–,–,–,0.817,0.32,0.11,–,0.046,27.28,–,2,0.19,–,0.15,–,–,–
CCC(C)[C@@H](C(=O)OCc1ccccc1)N1C(=O)[C@@H]2Cc3c([nH]c4ccccc34)CN2C1(C)C (stereo partly drawn),4.36,0.8,4.99,4.30,4.68,4.29,2.846,–,–,–,–,–,–,–,–,–,–,–,–,–
CC1(C)N2Cc3[nH]c4ccccc4c3C[C@H]2C(=O)N1[C@@H](CCC(N)=O)C(=O)OCc1ccccc1,4.42,0.25,5.00,4.38,4.69,4.40,1.696,–,–,–,–,–,–,–,–,–,–,–,–,–
C[C@@H](C(=O)OCc1ccccc1)N1C(=O)[C@@H]2Cc3c([nH]c4ccccc34)CN2C1(C)C,4.23,0.44,4.32,4.22,4.24,4.25,1.418,–,–,–,–,–,–,–,–,–,–,–,–,–
CC1(C)N2Cc3[nH]c4ccccc4c3C[C@H]2C(=O)N1[C@@H](CCC(=O)OCc1ccccc1)C(=O)OCc1ccccc1,4.47,1.05,4.45,4.40,4.43,4.42,1.578,–,–,–,–,–,–,–,–,–,–,–,–,–
